Compound activity as filed in PubChem.
AI-2 QS modul: Vibrio harveyi AI-2 quorum sensing modulation. AID 2094. activity change, % at 7.5 µM. actives 0.4% (n = 300,000). Vibrio harveyi JMH597 AI-2 luminescence/OD600 ratio, 9 h; active compounds read low; strain lacks LuxN and CqsS sensors; 0 = neutral-control median; in the data active means activity change below about -75%, passing the limit was not always enough;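 further: luminescence divided by OD600 gain over 9 h not by final OD600 alone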
MsrA inhibitor: inhibitors of bovine MsrA. purified bovine MsrA, absorbance read-out. inhibition, % at 15.5 µM. actives 0.75% (n = 360,000). AID 651718; in the data active means inhibition above about 4.5%
MsrA act: activates bovine MsrA enzyme; purified bovine MsrA, absorbance read-out; activation, % at 10.6 µM; actives 0.3% (n = 360,000); AID 602163; in the data active means activation above about 7.5%
AHR activator: activators of human aryl hydrocarbon receptor; P35869; AHR-responsive luciferase reporter cells, luminescence; activation, % at 5 µM; actives 2.5% (n = 320,000); in the data active means activation above about 47%
Tb MetRS inh: Trypanosoma brucei MetRS inhibition; inhibition, % at 11.9 µM; purified T. brucei MetRS, ATP depletion, Kinase-Glo luminescence; actives 0.4% (n = 360,000);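 active means inhibition above a per-plate cutoff of the control wells' mean inhibition plus 3 SD, cut at about 5.5% in these data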
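Assay system: T. brucei methionyl-tRNA synthetase, purified | Medium: HEPES buffer with MgCl2, KCl, DTT, spermine, BSA, pyrophosphatase | Compound: 11.9 µM single point | Incubation: 15 min enzyme-compound preincubation, 2 h reaction, 10 min detection, 25 °C | Measured by: Kinase-Glo luciferase luminescence reporting remaining unconsumed ATP | Measure: % inhibition normalized to control-well medians | Replication: Singlicate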
HTR2A ag: agonists of mouse serotonin 5-HT2A receptor (HTR2A) | activation, % at 7.6 µM | actives 0.66% (n = 360,000) | AID 624169 | CHO-K1 mHTR2A beta-arrestin complementation, luminescence; percent of 30 µM serotonin response;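 active means activation above a run cutoff, the mean activation of all tested compounds plus 3 SD, cut at about 14% in these data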
Target sequence (P35363 whole entry, looked up): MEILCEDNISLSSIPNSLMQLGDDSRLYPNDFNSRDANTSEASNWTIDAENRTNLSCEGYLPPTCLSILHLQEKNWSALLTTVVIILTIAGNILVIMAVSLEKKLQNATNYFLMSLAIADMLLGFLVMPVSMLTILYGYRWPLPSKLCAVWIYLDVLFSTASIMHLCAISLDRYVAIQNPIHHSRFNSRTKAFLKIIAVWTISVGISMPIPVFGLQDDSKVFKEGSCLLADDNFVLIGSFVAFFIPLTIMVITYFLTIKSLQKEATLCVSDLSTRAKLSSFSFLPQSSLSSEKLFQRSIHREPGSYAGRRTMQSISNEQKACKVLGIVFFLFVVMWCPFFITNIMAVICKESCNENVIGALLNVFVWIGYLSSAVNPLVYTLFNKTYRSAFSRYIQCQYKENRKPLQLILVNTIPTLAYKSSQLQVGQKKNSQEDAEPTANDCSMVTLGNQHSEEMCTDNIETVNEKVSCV
Each line names hits and unclear results; the compound was inactive in the other large screens. In the library only some 4.4% were active in any assay of this set; here they are far more common.

COc1ccccc1OCCNC(=O)C1CC(=O)N(Cc2ccc(C)cc2)C1 (stereo not drawn)	none
CCCC(=O)Nc1cccc(Oc2nc(C)cc(C)c2C#N)c1	AHR activator 58.4
COc1cccc(C(=O)Cn2c(=N)n(C)c3ccccc32)c1	AHR activator 52
CCN1CCN(CC(O)COC(C)C)CC1 (stereo not drawn)	MsrA act 15
COc1ccc2c(CC(=O)Nc3ccccc3OC)coc2c1	none
O=C(Nc1nccs1)c1ccc(-c2ccccc2Cl)o1	AHR activator 53.5
COc1ccc(Cl)cc1NC(=O)CCc1ccccc1	none
COc1cc(NC(=O)c2cc3cccc(OC)c3o2)cc(C(=O)Nc2cccc(C(F)(F)F)c2)c1	AHR activator 73
CC1(C)Nc2ccccc2C(=O)N1c1ccc(Br)cc1	AHR activator 59.0
COc1cc(/C=N/NC(=O)c2ccc(CN3c4cccc5cccc(c45)S3(=O)=O)cc2)cc(OC)c1O	MsrA inhibitor 4.6 (no result: AHR activator)
CCOC(=O)c1c(NC(=O)COc2ccc3ccc(=O)oc3c2)sc(C(=O)N(C)C)c1C	none
Cc1cc(C)c(C#N)c(N2CCCC(C(N)=O)C2)n1 (stereo not drawn)	none
Cc1ccc(/C=C2\S/C(=N/S(=O)(=O)c3cccs3)NC2=O)cc1	none
O=C(Nc1ccc2c(c1)OCO2)c1ccc(NC2CC2)c([N+](=O)[O-])c1	AHR activator 52
O=C(Cc1ccc(S(=O)(=O)N2CCOCC2)s1)Nc1cc(Cl)ccc1Cl	AHR activator 91.7 (no result: AI-2 QS modul)
CN(C)c1ccc(C=Nc2ccccc2C(N)=O)cc1	MsrA inhibitor 5.6 (no result: AI-2 QS modul)
CN1C[C@@H]2[C@@H]3C(=O)N(Cc4ccccc4)C(=O)[C@@H]3[C@](C)(C1=O)N2C(=O)c1ccc(F)cc1	none (no result: AI-2 QS modul, AHR activator)
N#Cc1c(SCC(=O)Nc2nncs2)sc2c(O)cc(=O)[nH]c12	AHR activator 50
CCOc1ccccc1NC(=O)c1ccc([N+](=O)[O-])cc1	none (no result: MsrA inhibitor, MsrA act, Tb MetRS inh, HTR2A ag)
O=C(NC1CCCC1)c1cnc2n(c1=O)CCS2	AHR activator 60
C/C(=N\NC(=S)NC(C)C)c1ccc2c(c1)OCCO2	none
Nc1[nH]n(-c2ccccc2)c(=O)c1N=Nc1ccc2ncsc2c1	AHR activator 56.4
CN1C=C/C(=C\c2cc[n+](C)c3ccccc23)c2ccccc21	MsrA inhibitor 48 (no result: AHR activator)
CC1Cc2ccccc2N1C(=O)c1cnc2n(c1=O)CCS2 (stereo not drawn)	none
COc1ccc(C(=O)NC(CCSC)C(=O)N2CCCCCC2)cc1 (stereo not drawn)	none
COc1cc(NC(=O)Nc2ccc3c(c2)OCO3)cc(OC)c1OC	AHR activator 76
CCCCC1(C)OC(=O)C(=Cc2ccc(N(CC)CC)cc2)C(=O)O1 (stereo not drawn)	MsrA inhibitor 5.2
Fc1ccccc1-c1csc(=Nc2cccnc2)n1CC1CCCO1 (stereo not drawn)	none
CCc1ccc2[nH]c(C(=O)Nc3ccc4c(c3)OCO4)cc2c1	AHR activator 72.2
COc1ccccc1C(=O)Nc1ccccc1SC(=O)c1ccccc1OC	AHR activator 53
COc1cccc(NC(=O)c2cc3cccc(OC)c3o/c2=N\O)c1	AHR activator 63 (no result: MsrA inhibitor, MsrA act, Tb MetRS inh, HTR2A ag)
Nc1nccc(-c2ccc(-n3cnc4ccccc43)cc2)n1	AHR activator 48
O=C1OC(Cc2ccccn2)C(=O)C1=C1SCCS1 (stereo not drawn)	AHR activator 60
O=C(CSc1nc2ccccc2c(=O)[nH]1)Nc1ccc([N+](=O)[O-])cc1	none (no result: AI-2 QS modul)
Oc1ccc2ccccc2c1/C=N/c1nccs1	none
COc1ccc(NC(=O)c2ccccc2Cl)cc1NC(=O)CN1CCOCC1	none
Cc1ccc(S(=O)(=O)/N=C2\C=C(Nc3ccc(O)cc3)C(=O)c3ccccc32)cc1	none (no result: AI-2 QS modul, MsrA inhibitor)
Cc1ccc(F)c(S(=O)(=O)NC(=O)C2(C)CCN2C(=O)CC2CCCCC2)c1 (stereo not drawn)	none (no result: AI-2 QS modul, AHR activator)
O=c1oc2ccccc2cc1-c1nc2c(s1)CCCC2	AHR activator 94.8
CCn1nc(C)cc1-c1nnc(Sc2ncc([N+](=O)[O-])s2)n1C	AI-2 QS modul -238
Cn1c(N)c(C(=O)COC(=O)[C@H](Cc2ccccc2)N2C(=O)c3ccccc3C2=O)c(=O)n(C)c1=O	AHR activator 58
CCn1cc(-c2ccccc2)c(C(=O)O)c1-c1ccc(OC)cc1	AHR activator 58.0
O=C(NNC(=O)c1cccc2ccccc12)c1ccccc1O	none
CC1=Nc2cc(C(=O)O)ccc2Sc2c(C)ccc(C)c21	none
O=C(/C=C/c1ccc([N+](=O)[O-])cc1)N1CCN(Cc2ccccc2)CC1	none
COc1cccc(N2CCN(C(=O)c3oc4ccccc4c3NC(=O)Cc3ccc(OC)c(OC)c3)CC2)c1	none
Cn1c(=O)c2c(SCC(=O)N3CCOCC3)nc(-c3ccccc3F)nc2n(C)c1=O	none
CSCCC(c1nc2ccccc2[nH]1)n1c(/C=C/c2ccc(Cl)cc2)nc2ccccc21 (stereo not drawn)	none (no result: AI-2 QS modul, MsrA act, AHR activator, Tb MetRS inh, HTR2A ag)
CC1=C(C(=O)N(C(C)C)C(C)C)CC(CC(=O)NCCCCc2ccccc2)C(=O)N1Cc1ccc(F)cc1 (stereo not drawn)	none (no result: AI-2 QS modul, AHR activator)
CCc1onc(C)c1C(=O)Nc1ccc2c(c1)OCO2	AHR activator 58.1
Cc1c(N=C2NN=C(c3c[nH]c4ccccc34)CS2)c(=O)n(-c2ccccc2)n1C	AHR activator 56
CC(=O)Oc1ccc(C(=O)Nc2ccc(C3(C#N)CCCC3)cc2)cc1	AHR activator 59.8
O=[N+]([O-])c1ccc(N/N=C/c2cccnc2)cc1	none
CCOC(=O)[C@@H]1[C@H]2COc3cc(OC)ccc3[C@H]2N2C(=O)N(c3ccc(C(F)(F)F)cc3)C(=O)[C@]12C	none (no result: AI-2 QS modul)
Cc1cc(NC(=O)Nc2cccc(C)c2C)no1	AHR activator 52
CC(=O)c1c(C)[nH]c(C(=O)Nc2ccc3c(c2)OCCO3)c1C	AHR activator 54
C[C@H]1COc2cccc(NCCO)c2S(=O)(=O)N1	none (no result: AI-2 QS modul, MsrA act, AHR activator, Tb MetRS inh, HTR2A ag)
Cc1ccc(Cc2nc(-c3ccccn3)no2)cc1	AI-2 QS modul -84.5
COc1ccc(N2CCN(C(=O)CCCn3c(=O)[nH]c4ccsc4c3=O)CC2)cc1	none
COc1cc(/C=C/C(=O)OCC(=O)N(C)C2CCS(=O)(=O)C2)ccc1OC(F)F (stereo not drawn)	none
Cc1[nH]c2ccccc2c1-c1csc(NC(=O)CSCCO)n1	AHR activator 50
Fc1ccccc1CSc1nnc(-c2cccnc2)o1	AI-2 QS modul -92.2
c1ccc(-c2cc(-c3nc4ccccc4[nH]3)c3ccccc3n2)cc1	AHR activator 52
Cc1ccc(C2(C)NC(=O)N(CC(=O)NNC(=O)c3ccoc3C)C2=O)cc1 (stereo not drawn)	none
Nc1ccc(Nc2nc3ccccc3[nH]2)cc1	none
Cc1ccc(Cc2c(C)[nH]c(=S)[nH]c2=O)cc1	none
